Reference: ChEMBL document CHEMBL1649261, “Pharmacodynamic profile of tigecycline against methicillin-resistant Staphylococcus aureus in an experimental pneumonia model” (Antimicrob Agents Chemother, 2009)
Converted amounts (≈) assume the structure as drawn.

Tested on: Staphylococcus aureus
Assay: Antibacterial activity against hospital-acquired methicillin-resistant Staphylococcus aureus 56 by microdilution method
Assay type: functional
Method in brief: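 Tigecycline MIC measured in triplicate by broth microdilution following CLSI guidelines. Isolates were stored at −80°C in skim milk and subcultured twice on blood agar before testing.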

With CC(=O)NC[C@H]1CN(c2ccc(N3CCOCC3)c(F)c2)C(=O)O1 [LINEZOLID] the MIC was 8 µg/mL (≈ 23.7 µM).
